pIC50: −log10 of the molar value.
Assays:
Format in all cases: functional, cell-based
[1] = system: NALM-6; assay: Cytotoxicity against human NALM6 cells after 48 hrs by MTT assay; details: NALM-6, 48 h
Method in brief: (§1)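 HL-60 (promyelocytic) and NALM-6 (lymphoblastic) human leukemia cells in RPMI 1640 with 10% heat-inactivated FBS, streptomycin/penicillin, 37 °C, 5% CO2; exponentially growing cells seeded 8 × 10^3/well. Compounds from fresh DMSO stocks diluted in medium, 10^-7 to 10^-3 M, 46 h, then MTT 2 h; formazan dissolved in 20% SDS/50% DMF pH 4.7, A562/630. IC50 from concentration-response curves, ≥3 experiments.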

[2] = system: HL-60; assay: Cytotoxicity against human HL60 cells after 48 hrs by MTT assay; details: HL-60, 48 h; method in brief: as §1
[3] = system: L1210; assay: Cytotoxicity against mouse L1210 cells after 48 hrs by MTT assay; details: L1210, 48 h
Method in brief: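 Mouse L-1210 leukemia cells in RPMI 1640 with 10% FCS, gentamycin 50 µg/mL and 0.02 M HEPES; seeded at 1.5 × 10^3 cells/mL, drug added after 24 h, then 48 h further incubation. Cell number relative to untreated control by tetrazolium dye method; IC50 from concentration-survival curves by non-linear (quasi-Newton) fitting, mean of at least three experiments.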

| SMILES | pIC50 [1] | pIC50 [2] | pIC50 [3] |
| --- | --- | --- | --- |
| C=C1C(=O)OC(C)CC1c1ccccc1OC (stereo not drawn) | 5.20 | 5.19 | 5.68 |
| C=C1C(=O)OC(C)CC1C(C)C (stereo not drawn) | 4.25 | 4.21 | 4.35 |
| C=C1C(=O)OC(C)CC1C1CCCCC1 (stereo not drawn) | 4.80 | 4.39 | 4.89 |
| C=C1C(=O)OC(C)CC1c1ccc([N+](=O)[O-])cc1 (stereo not drawn) | 5.47 | 5.21 | 5.92 |
| C=C1C(=O)OC(C)CC1c1ccc(Br)cc1 (stereo not drawn) | 5.35 | 5.32 | 5.76 |
| C=C1C(=O)OC(C)CC1c1ccc(OC)cc1 (stereo not drawn) | 5.24 | 5.23 | 6.10 |
| C=C1C(=O)OC(C)CC1c1ccc2c(c1)OCO2 (stereo not drawn) | 5.26 | 5.26 | 5.15 |
| C=C1C(=O)O[C@H](C)[C@@H]1c1ccc([N+](=O)[O-])cc1 | 5.42 | 4.66 | 5.72 |
| C=C1C(=O)O[C@H](C)[C@@H]1c1ccc2c(c1)OCO2 (relative stereo) | 5.33 | 4.48 | 5.85 |
| C=C1C(=O)O[C@H](C)[C@@H]1c1ccc(OC)cc1 (relative stereo) | 5.25 | 5.32 | 5.36 |
| C=C1C(=O)O[C@H](C)[C@@H]1c1ccc(C)cc1 (relative stereo) | 5.22 | 5.25 | 5.26 |
| C=C1C(=O)O[C@@H](C)[C@@H]1c1ccc(OC)cc1 (relative stereo) | 5.27 | 5.25 | 5.71 |
| C=C1C(=O)O[C@@H](C)[C@@H]1c1ccc(C)cc1 (relative stereo) | 5.36 | 5.30 | 5.82 |
| C=C1C(=O)O[C@H](C)[C@@H]1c1ccc(Br)cc1 (relative stereo) | 5.37 | 5.37 | 5.11 |
| C=C1C(=O)O[C@@H](C)[C@@H]1c1ccc2c(c1)OCO2 (relative stereo) | 5.30 | 5.27 | 6.10 |
| C=C1C(=O)O[C@@H](C)[C@@H]1c1ccc(Br)cc1 (relative stereo) | 5.96 | 5.18 | 6.24 |

— ChEMBL document CHEMBL1154747, “Synthesis and cytotoxic evaluation of beta-alkyl or beta-aryl-delta-methyl-alpha-methylene-delta-lactones. Comparison with the corresponding gamma-lactones” (Eur J Med Chem, 2010)
